Columns and labels:
L1210 [1] = assay: The compound was tested for maximum tolerated dose (MTD) against L1210 cells in […] mice; type: functional, Mus musculus
Outline: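 Acute toxicity in mice by the usual procedure. MTD is the highest dose that can be given without any animal death.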

L1210 [2] = assay: The compound was tested for optimum dose fraction of MTD against L1210 cells in […] mice; type: functional, Mus musculus
Outline: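 L1210 leukaemia, 10^5 cells ip into DBA2 mice. Single ip dose of the acetate salt 24 h later, with 20–30 mice per group. Dose is expressed as a fraction of the MTD, where the MTD (highest dose causing no deaths) is taken as unity.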

Mus musculus = organism: Mus musculus; assay: The mean survival time of treated animals (T) was compared to that of control animals(C) calculated as % T/C = (treated survival/control) x 100; type: functional
Outline: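 DBA2 mice, 20–30 per group, given 10^5 L1210 cells ip. 24 h later one ip injection of drug (acetate salt, water-soluble); controls get solvent alone. Deaths recorded daily and survivors past 45 days counted as cured. T/C = mean survival treated/control ×100, with significance by Student's t test.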

Calf thymus DNA [3] = assay: DNA binding affinity constant in calf-thymus DNA at pH 7.4; type: nucleic-acid assay; settings: Bos taurus
Outline: (§1)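 Calf thymus DNA (4 µg/mL) at 25 °C, with drug at 10^-5 M, titrated with microliter portions of ethidium bromide (100 µg/mL stock in buffer). Fluorescence excitation was 546 nm and emission 590 nm. Apparent affinity constant (Kap) was derived from Scatchard plots of the competition.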

Calf thymus DNA [4] = assay: DNA binding affinity constant for calf-thymus DNA at pH 5; type: nucleic-acid assay; settings: Bos taurus; outline: as §1
Calf thymus DNA [5] = assay: DNA binding affinity constant for calf-thymus DNA at pH 6; type: nucleic-acid assay; settings: Bos taurus; outline: as §1
[6] = Acid dissociation constant (pKa) measured by UV spectroscopy

Compound	MTD (L1210 [1]) [mg/kg]	OD (L1210 [2])	T/C (Mus musculus) [%]	K app (Calf thymus DNA [3]) [M⁻¹]	K app (Calf thymus DNA [4]) [M⁻¹]	K app (Calf thymus DNA [5]) [M⁻¹]	pKa [6]
COc1ccc2c(c1)c1c3c[n+](C)ccc3ccc1n2C.[I-]	25	0.7	122	695000			
COc1ccc2[nH]c3ccc4c[n+](C)ccc4c3c2c1.[I-]	50	0.5		200000			
COc1ccc2[nH]c3ccc4cccnc4c3c2c1				18000	100000	32000	5.25
COc1ccc2[nH]c3ccc4ncccc4c3c2c1				16000	120000	40000	5.6
C[n+]1ccc2c(ccc3[nH]c4ccc(O)cc4c32)c1.[I-]	50	0.5		67000			
COc1ccc2c(c1)c1c3ncccc3ccc1n2C				23000	157000	37000	5.35
COc1ccc2c(c1)c1c3c[n+](CCN4CCCCC4)ccc3ccc1n2C.[Cl-]	10	0.5		300000			
C[n+]1cccc2c3c(ccc21)[nH]c1ccccc13.[I-]	50	0.5		60000			
COc1ccc2[nH]c3ccc4ccncc4c3c2c1				35000	170000	44000	5.75
COc1ccc2[nH]c3ccc4cnccc4c3c2c1				77000	150000	110000	6.4
COc1ccc2[nH]c3ccc4cc[n+](CCO)cc4c3c2c1.[I-]	100	0.5	116	110000			
Oc1ccc2[nH]c3ccc4ccncc4c3c2c1				42000	300000	115000	6.4
COc1ccc2c(c1)c1c3ccncc3ccc1n2C				123000	1.1e+06	467000	6.6
Oc1ccc2[nH]c3ccc4cnccc4c3c2c1				19000	240000	82000	6.75
COc1ccc2[nH]c3ccc4cc[n+](CCN5CCCCC5)cc4c3c2c1.[Cl-]	10	1		120000			
COc1ccc2[nH]c3ccc4cc[n+](C)cc4c3c2c1.[I-]	50	0.5		290000			
COc1ccc2c(c1)c1c3cc[n+](C)cc3ccc1n2C.[I-]	150	0.5	115	310000			
Oc1ccc2[nH]c3ccc4cccnc4c3c2c1				16000	115000	30000	5.35
COc1ccc2c(c1)c1c3cnccc3ccc1n2C				146000	530000	250000	5.9
C[n+]1ccc2ccc3[nH]c4ccc(O)cc4c3c2c1.[I-]	25	1		180000			
